Data taken from publication PMC9044819 (RSC Advances, 2021).
Where “and” joins values, the source holds several entries; their conditions need not be identical. Equal entries are not always repeated. Where two headings read alike, the source gives them in different places.

Columns and labels:
[1] = target: Human VEGFR-2 (Homo sapiens, UniProt P35968); assay: In vitro VEGFR-2 assay; type: biochemical
[2] = tested on: MCF-7; assay: cells; type: cell-based, human
[3] = tested on: HepG-2; assay: MTT anti-proliferative assay, HepG-2; type: cell-based, human
[4] = tested on: primary rat hepatocytes; assay: In vitro cytotoxicity against normal hepatic cells; type: cell-based; settings: HepG-2 vs primary rat hepatocytes
[5] = tested on: HepG-2 cells; assay: Cell cycle analysis; type: cell-based, human; settings: HepG-2, 17b 2.3 μM
[6] = tested on: BAX; assay: Western blot, BAX expression in HepG-2; type: cell-based, human
In short: (§1)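 HepG-2 cells exposed 24 h to test compound at 2.3 μM, then probed by western blot for BAX, Bcl-2, active caspase-9 and active caspase-3. Each band is normalized to β-actin and expressed relative to control, and the BAX/Bcl-2 ratio is also tabulated. Values are mean ± SEM of three independent experiments, with significance flagged at p < 0.05, 0.01 and 0.001.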

[7] = tested on: Bcl-2; assay: Western blot, Bcl-2 expression in HepG-2; type: cell-based, human
In short: as §1

[8] = tested on: caspase-9; assay: Western blot, active caspase-9 in HepG-2; type: cell-based, human
In short: as §1

[9] = tested on: caspase-3; assay: Western blot, active caspase-3 in HepG-2; type: cell-based, human
In short: as §1

[10] = tested on: BAX/Bcl-2 ratio; assay: Western blot, BAX/Bcl-2 ratio in HepG-2; type: cell-based, human; settings: HepG-2 treated 24 h, 2.3 μM; control 1.00; mean ± SEM
In short: as §1

[11] = HepG-2 treated 24 h, 2.3 μM, control 1.00, mean ± SEM

Chain of Human VEGFR-2 (P35968 20-1356): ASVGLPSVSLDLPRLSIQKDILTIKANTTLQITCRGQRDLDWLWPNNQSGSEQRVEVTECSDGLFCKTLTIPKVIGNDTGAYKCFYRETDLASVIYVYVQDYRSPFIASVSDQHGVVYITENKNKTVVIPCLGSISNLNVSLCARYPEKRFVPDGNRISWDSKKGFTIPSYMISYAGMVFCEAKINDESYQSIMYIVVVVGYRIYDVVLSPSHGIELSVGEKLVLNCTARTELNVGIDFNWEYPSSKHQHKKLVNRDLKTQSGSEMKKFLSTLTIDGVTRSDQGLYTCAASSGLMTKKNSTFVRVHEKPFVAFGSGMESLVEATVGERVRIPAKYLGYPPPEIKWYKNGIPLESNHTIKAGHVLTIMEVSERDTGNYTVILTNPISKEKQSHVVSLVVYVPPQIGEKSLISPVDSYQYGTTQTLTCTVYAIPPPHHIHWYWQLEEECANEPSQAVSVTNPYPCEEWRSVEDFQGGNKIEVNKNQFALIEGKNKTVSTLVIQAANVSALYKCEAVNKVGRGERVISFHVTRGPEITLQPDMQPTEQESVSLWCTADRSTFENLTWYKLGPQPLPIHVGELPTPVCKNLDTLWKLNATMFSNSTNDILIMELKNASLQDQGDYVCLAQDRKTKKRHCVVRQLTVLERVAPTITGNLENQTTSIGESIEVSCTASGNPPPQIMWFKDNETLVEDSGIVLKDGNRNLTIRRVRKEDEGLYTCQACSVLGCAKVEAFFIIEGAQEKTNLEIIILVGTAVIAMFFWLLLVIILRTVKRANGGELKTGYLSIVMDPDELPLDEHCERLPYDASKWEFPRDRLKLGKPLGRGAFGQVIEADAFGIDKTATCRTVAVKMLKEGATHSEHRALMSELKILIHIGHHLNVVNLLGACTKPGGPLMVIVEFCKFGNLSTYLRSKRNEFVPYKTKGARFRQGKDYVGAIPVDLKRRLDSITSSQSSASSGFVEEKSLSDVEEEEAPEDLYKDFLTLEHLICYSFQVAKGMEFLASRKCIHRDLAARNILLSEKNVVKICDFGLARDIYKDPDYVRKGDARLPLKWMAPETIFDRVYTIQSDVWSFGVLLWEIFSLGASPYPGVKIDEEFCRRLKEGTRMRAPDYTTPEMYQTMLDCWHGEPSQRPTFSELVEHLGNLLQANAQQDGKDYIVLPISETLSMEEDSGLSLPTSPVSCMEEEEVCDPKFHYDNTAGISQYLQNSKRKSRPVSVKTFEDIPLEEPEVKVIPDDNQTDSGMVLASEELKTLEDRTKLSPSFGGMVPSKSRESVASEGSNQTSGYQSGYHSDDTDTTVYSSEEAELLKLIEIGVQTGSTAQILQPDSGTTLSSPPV

## Cc1nc2ccccc2nc1SCC(=O)Nc1ccc(C(=O)NNC(=O)c2ccccc2O)cc1 [Compound 16, N-(4-(2-(2-Hydroxybenzoyl)hydrazine-1-carbonyl)phenyl)-2-((3-methylquinoxalin-2-yl)thio)acetamide]
[1]
  IC50: 0.0185 ± 0.0008 µM

## Cc1nc2ccccc2n(CC(=O)Nc2ccc(C(=O)NNC(=O)c3ccccc3O)cc2)c1=O [Compound 18, N-(4-(2-(2-Hydroxybenzoyl)hydrazine-1-carbonyl)phenyl)-2-(3-methyl-2-oxoquinoxalin-1(2H)-yl)acetamide]
[1]
  IC50: 0.0112 ± 0.0002 µM

## Cc1nc2ccccc2n(CC(=O)Nc2ccc(C(=O)Nc3cccc(Cl)c3)cc2)c1=O [Compound 17b, N-(3-Chlorophenyl)-4-(2-(3-methyl-2-oxoquinoxalin-1(2H)-yl)acetamido)benzamide]
[2]; read-out: MCF-7 (IC50), MTT, mean ± S.D. of three experiments
  IC50: 2.8 ± 0.2 µM
[3]; read-out: HepG-2 (IC50), MTT, mean ± S.D. of three experiments
  IC50: 2.3 ± 0.2 µM
[4]
  cytotoxic activity against cancer HepG-2 cell line more than against normal hepatic cells: 10 fold
[5]
  Cell cycle analysis (%) % G1: 40.03 ± 2.82 %
  Cell cycle analysis (%) % G2/M: 30.38% and 30.38 ± 2.93 %
  Cell cycle analysis (%) % S: 28.31 ± 1.01%
  Cell cycle analysis (%) % Sub-G1: 1.27 ± 0.17%
[6]; HepG-2, 2.3 μM
  boost of BAX level: approximately 4 fold
[6]; [11]
  Protein expression (normalized to β-actin) BAX: 4.21 ± 0.60
[7]; HepG-2, 2.3 μM
  downregulation of Bcl-2 level: around 3 fold
[7]; [11]
  Protein expression (normalized to β-actin) Bcl-2: 0.32 ± 0.04
[8]; HepG-2, 2.3 μM
  increase of caspase-9 level compared to control cells: 1.74 fold
[8]; [11]
  Protein expression (normalized to β-actin) Caspases-9: 1.74 ± 0.20
[9]; HepG-2, 2.3 μM
  increase of caspase-3 level compared to control cells: 1.8 fold
[9]; [11]
  Protein expression (normalized to β-actin) Caspases-3: 1.85 ± 0.26
[10]
  Protein expression (normalized to β-actin) BAX/Bcl-2 ratio: 9.30 ± 2.66

## Cc1nc2ccccc2nc1SCC(=O)Nc1ccc(C(=O)Nc2ccc([N+](=O)[O-])cc2O)cc1 [Compound 15d, N-(2-Hydroxy-4-nitrophenyl)-4-(2-((3-methylquinoxalin-2-yl)thio)acetamido)benzamide]
[1]
  IC50: 0.0315 ± 0.0013 µM

## Cc1nc2ccccc2n(CC(=O)Nc2ccc(C(=O)Nc3ccc([N+](=O)[O-])cc3O)cc2)c1=O [Compound 17d, N-(2-Hydroxy-4-nitrophenyl)-4-(2-(3-methyl-2-oxoquinoxalin-1(2H)-yl)acetamido)benzamide]
[2]; Homo sapiens, MCF7, read-out: MCF-7 (IC50, μM)
  IC50: 35.2 ± 1.6 µM
[3]; Homo sapiens, HepG2, read-out: HepG-2 (IC50, μM)
  IC50: 22.4 ± 1.3 µM
[1]
  IC50: 0.0112 ± 0.0003 µM

## CCCCNC(=O)c1ccc(NC(=O)CSc2nc3ccccc3nc2C)cc1 [Compound 15a, N-Butyl-4-(2-((3-methylquinoxalin-2-yl)thio)acetamido)benzamide]
[1]
  IC50: 0.0231 ± 0.0008 µM

## Cc1nc2ccccc2n(CC(=O)Nc2ccc(C(=O)Nc3ccc(O)cc3)cc2)c1=O [Compound 17c, N-(4-Hydroxyphenyl)-4-(2-(3-methyl-2-oxoquinoxalin-1(2H)-yl)acetamido)benzamide]
[1]
  IC50: 0.0139 ± 0.0005 µM

## CNC(=O)c1cc(Oc2ccc(NC(=O)Nc3ccc(Cl)c(C(F)(F)F)c3)cc2)ccn1 [Sorafenib, sorafenib, reference compound]
[4]
  cytotoxic activity against cancer HepG-2 cell line more than against normal hepatic cells: 11 fold

## Cc1nc2ccccc2nc1SCC(=O)Nc1ccc(C(=O)Nc2cccc(Cl)c2)cc1 [Compound 15b, N-(3-Chlorophenyl)-4-(2-((3-methylquinoxalin-2-yl)thio)acetamido)benzamide]
[1]
  IC50: 0.0034 ± 0.0002 µM

## CCCCNC(=O)c1ccc(NC(=O)Cn2c(=O)c(C)nc3ccccc32)cc1 [Compound 17a, N-Butyl-4-(2-(3-methyl-2-oxoquinoxalin-1(2H)-yl)acetamido)benzamide]
[1]
  IC50: 0.0112 ± 0.0004 µM

## Cc1nc2ccccc2nc1SCC(=O)Nc1ccc(C(=O)Nc2ccc(O)cc2)cc1 [Compound 15c, N-(4-Hydroxyphenyl)-4-(2-((3-methylquinoxalin-2-yl)thio)acetamido)benzamide]
[1]
  IC50: 0.0278 ± 0.0012 µM
